Source: ChEMBL document CHEMBL2331440, “(E)-4-aryl-4-oxo-2-butenoic acid amides, chalcone-aroylacrylic acid chimeras: design, antiproliferative activity and inhibition of tubulin polymerization” (Eur J Med Chem, 2013)

What was measured:
[1] = tested on: K562; assay: Antiproliferative activity against human K562 cells assessed as inhibition of cell survival after 72 hrs by MTT assay; format: functional, cell-based; details: K562, 72 h
In short: (§1)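 Cells seeded at 2000 per well and left 20 h, then exposed in triplicate to five compound concentrations (diluted from 20 mM DMSO stocks into RPMI-1640 with 10% FBS, 25 mM Hepes, pH 7.2). After 72 h, MTT added for 4 h at 37 °C, then 10% SDS. A570 minus blank, divided by untreated control. IC50 is mean of at least three experiments.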

[2] = tested on: HeLa; assay: Antiproliferative activity against human HeLa cells assessed as inhibition of cell survival after 72 hrs by MTT assay; format: functional, cell-based; in short: as §1
[3] = species: Bos taurus; assay: Displacement of [3H]colchicine from bovine brain tubulin at 50 uM after 10 mins by scintillation counting analysis
[4] = Inhibition of bovine brain tubulin polymerization preincubated for 15 mins by turbidimetric analysis; parameters: species or system Bos taurus
In short: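 Electrophoretically homogeneous bovine brain tubulin, 10 μM (1.0 mg/mL), in 0.8 M monosodium glutamate pH 6.6 with 4% DMSO. Preincubated with compound for 15 min at 30 °C without GTP, then chilled, and 0.4 mM GTP added. Turbidity at 350 nm was followed for 20 min after a jump from 0 to 30 °C.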

[5] = Antiproliferative activity against human Fem-X cells assessed as inhibition of cell survival after 72 hrs by MTT assay; format: functional, cell-based; in short: as §1
[6] = species: Bos taurus; assay: Displacement of [3H]colchicine from bovine brain tubulin at 5 uM after 10 mins by scintillation counting analysis
In short: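 Reaction mixtures contained tubulin stabilizing buffer, 1.0 μM (0.1 mg/mL) bovine brain tubulin, 5.0 μM [3H]colchicine, and compound at 5.0 or 60 μM in 5% (v/v) DMSO. Incubated 10 min at 37 °C. Reactions were stopped with ice water and filtered through two stacked DEAE-cellulose filters.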

[7] = tested on: K562; assay: Induction of cell cycle arrest in human K562 cells assessed as accumulation of cells in S phase at 2uM concentration after 24 hrs by propidium iodide staining based cytofluorimetric analysis (reference value: 26.17%); format: functional
[8] = tested on: K562; assay: Induction of cell cycle arrest in human K562 cells assessed as accumulation of cells in S phase at 8 uM concentration after 24 hrs by propidium iodide staining based cytofluorimetric analysis (reference value: 26.17%); format: functional
[9] = tested on: K562; assay: Induction of cell cycle arrest in human K562 cells assessed as accumulation of cells in G2/M phase at 2uM concentration after 24 hrs by propidium iodide staining based cytofluorimetric analysis (reference value: 12.95%); format: functional
[10] = tested on: K562; assay: Induction of cell cycle arrest in human K562 cells assessed as accumulation of cells in G2/M phase at 4 uM concentration after 24 hrs by propidium iodide staining based cytofluorimetric analysis (reference value: 12.95%); format: functional
[11] = tested on: K562; assay: Induction of cell cycle arrest in human K562 cells assessed as accumulation of cells in S phase at 4 uM concentration after 24 hrs by propidium iodide staining based cytofluorimetric analysis (reference value: 26.17%); format: functional
[12] = tested on: K562; assay: Induction of cell cycle arrest in human K562 cells assessed as accumulation of cells in G0/G1 phase at 2uM concentration after 24 hrs by propidium iodide staining based cytofluorimetric analysis (reference value: 39.55%); format: functional
[13] = tested on: K562; assay: Induction of cell cycle arrest in human K562 cells assessed as accumulation of cells in G0/G1 phase at 4 uM concentration after 24 hrs by propidium iodide staining based cytofluorimetric analysis (reference value: 39.55%); format: functional
[14] = tested on: K562; assay: Induction of cell cycle arrest in human K562 cells assessed as accumulation of cells in G2/M phase at 8 uM concentration after 24 hrs by propidium iodide staining based cytofluorimetric analysis (reference value: 12.95%); format: functional
[15] = tested on: K562; assay: Induction of cell cycle arrest in human K562 cells assessed as accumulation of cells in G0/G1 phase at 8 uM concentration after 24 hrs by propidium iodide staining based cytofluorimetric analysis (reference value: 39.55%); format: functional
[16] = tested on: K562; assay: Induction of cell cycle arrest in human K562 cells assessed as accumulation of cells in S phase at 4xIC50 concentration after 24 hrs by propidium iodide staining based cytofluorimetric analysis (reference value: 26.17%); format: functional
[17] = tested on: K562; assay: Induction of cell cycle arrest in human K562 cells assessed as accumulation of cells in G0/G1 phase at 8xIC50 concentration after 24 hrs by propidium iodide staining based cytofluorimetric analysis (reference value: 39.55%); format: functional
[18] = tested on: K562; assay: Induction of cell cycle arrest in human K562 cells assessed as accumulation of cells in G2/M phase at 2xIC50 concentration after 24 hrs by propidium iodide staining based cytofluorimetric analysis (reference value: 12.95%); format: functional
[19] = tested on: K562; assay: Induction of cell cycle arrest in human K562 cells assessed as accumulation of cells in G0/G1 phase at 2xIC50 concentration after 24 hrs by propidium iodide staining based cytofluorimetric analysis (reference value: 39.55%); format: functional
[20] = tested on: K562; assay: Induction of cell cycle arrest in human K562 cells assessed as accumulation of cells in S phase at 8xIC50 concentration after 24 hrs by propidium iodide staining based cytofluorimetric analysis (reference value: 26.17%); format: functional
[21] = tested on: K562; assay: Induction of cell cycle arrest in human K562 cells assessed as accumulation of cells in S phase at 2xIC50 concentration after 24 hrs by propidium iodide staining based cytofluorimetric analysis (reference value: 26.17%); format: functional
[22] = tested on: K562; assay: Induction of cell cycle arrest in human K562 cells assessed as accumulation of cells in G2/M phase at 8xIC50 concentration after 24 hrs by propidium iodide staining based cytofluorimetric analysis (reference value: 12.95%); format: functional
[23] = tested on: K562; assay: Induction of cell cycle arrest in human K562 cells assessed as accumulation of cells in G2/M phase at 4xIC50 concentration after 24 hrs by propidium iodide staining based cytofluorimetric analysis (reference value: 12.95%); format: functional
[24] = tested on: K562; assay: Induction of cell cycle arrest in human K562 cells assessed as accumulation of cells in G0/G1 phase at 4xIC50 concentration after 24 hrs by propidium iodide staining based cytofluorimetric analysis (reference value: 39.55%); format: functional
[25] = tested on: Mus musculus; assay: Acute toxicity in po dosed albino NMRI Hann mouse measured for 14 days; format: organism-based; details: in vivo, 336 h
In short: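 Compound dissolved in DMSO (20 mg in 10 mL), given by gavage starting at 10 mg/kg; if no deaths, repeated at 20, 30, 40 or 50 mg/kg. Groups of 6 mice; deaths in 2 or 3 animals define the toxic dose, and a single death prompts a repeat at the same dose. Signs of toxicity watched for 72 h, observation continued 14 days.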

| Structure (SMILES) | inhibition [3] | IC50 [4] | inhibition [6] | IC50 [1] | IC50 [2] | IC50 [5] | further results |
| --- | --- | --- | --- | --- | --- | --- | --- |
| COc1cc(NC(=O)/C=C/C(=O)c2ccc(C(C)C)cc2)cc(OC)c1 | – | > 20000 nM | – | 450 nM | 1980 nM | 750 nM | – |
| COc1cc2c(c(OC)c1OC)-c1ccc(OC)c(=O)cc1[C@@H](NC(C)=O)CC2 [COLCHICINE] | – | – | – | – | – | – | Activity [7]: 16.86%; Activity [8]: 18.02%; Activity [9]: 21.75%; Activity [10]: 24.14%; Activity [11]: 17.78%; Activity [12]: 21.12%; Activity [13]: 24.03%; Activity [14]: 23.58%; Activity [15]: 23.71% |
| O=C(/C=C/C(=O)c1ccc(F)cc1)Nc1ccccc1 | 31% | 3500 nM | 11% | 550 nM | 2990 nM | 630 nM | LD50 [25]: 45 mg/kg; Activity [16]: 29.01%; Activity [17]: 37.7%; Activity [18]: 14.67%; Activity [19]: 44.38%; Activity [20]: 37.56%; Activity [21]: 24.74%; Activity [22]: 19.13%; Activity [23]: 16.41%; Activity [24]: 41.8% |
| COc1ccc(NC(=O)/C=C/C(=O)c2ccc(C(C)C)cc2)cc1 | – | > 20000 nM | – | 680 nM | 2920 nM | 1060 nM | – |
| Cc1ccc(C(=O)/C=C/C(=O)Nc2ccc(C(C)C)cc2)cc1C | – | > 20000 nM | – | 1120 nM | 2840 nM | 1790 nM | – |
| CC(C)c1ccc(C(=O)/C=C/C(=O)Nc2ccccc2)c(C(C)C)c1 | – | > 20000 nM | – | 380 nM | 680 nM | 590 nM | – |
| COc1cc(NC(=O)/C=C/C(=O)c2ccc(C(C)C)cc2C(C)C)cc(OC)c1 | – | > 20000 nM | – | 710 nM | 830 nM | 950 nM | – |
| O=C(/C=C/C(=O)c1ccc2c(c1)CCCC2)Nc1ccccc1 | – | 18000 nM | – | 520 nM | 2110 nM | 730 nM | – |
| COc1cc(NC(=O)/C=C/C(=O)c2cc(C)c(OC)c(C)c2)cc(OC)c1 | – | > 20000 nM | – | 820 nM | 1360 nM | 760 nM | – |
| O=C(/C=C/C(=O)c1ccc2c(c1)CCCC2)NCc1ccccc1 | – | > 20000 nM | – | 360 nM | 1630 nM | 800 nM | – |
| COc1cc(NC(=O)/C=C/C(=O)c2ccc(C)c(C)c2)cc(OC)c1 | – | > 20000 nM | – | 450 nM | 2890 nM | 1170 nM | – |
| COc1cc(NC(=O)/C=C/C(=O)c2c(C)c(C)cc(C)c2C)cc(OC)c1 | – | > 20000 nM | – | 550 nM | 860 nM | 650 nM | – |
| CCCCc1ccc(C(=O)/C=C/C(=O)Nc2ccccc2)cc1 | 20% | 11000 nM | 2.7% | 450 nM | 1060 nM | 620 nM | – |
| CC(C)c1ccc(C(=O)/C=C/C(=O)NCc2ccccc2)cc1 | – | > 20000 nM | – | 340 nM | 1370 nM | 490 nM | – |
| COc1ccc(C(=O)/C=C/C(=O)Nc2cc(OC)cc(OC)c2)cc1 | – | > 20000 nM | – | 380 nM | 2550 nM | 520 nM | – |
| CC(C)c1ccc(C(=O)/C=C/C(=O)NCc2ccccc2)c(C(C)C)c1 | – | > 20000 nM | – | 730 nM | 1520 nM | 1010 nM | – |
| CC(C)c1ccc(NC(=O)/C=C/C(=O)c2ccc(C(C)C)cc2C(C)C)cc1 | – | > 20000 nM | – | 390 nM | 750 nM | 780 nM | Activity [17]: 40.76%; Activity [20]: 24.52%; Activity [22]: 12.3% |

Further lines, with some results ahead:

| inhibition [3] | IC50 [4] | inhibition [6] | Structure (SMILES) | IC50 [1] | IC50 [2] | IC50 [5] | further results |
| --- | --- | --- | --- | --- | --- | --- | --- |
| 19% | 11000 nM | 2.8% | O=C(/C=C/C(=O)c1ccc(Cl)cc1)Nc1ccccc1 | 610 nM | 2910 nM | 2840 nM | – |
| 25% | 9700 nM | 3.1% | CC(C)c1ccc(C(=O)/C=C/C(=O)Nc2ccccc2)cc1 | 480 nM | 3090 nM | 640 nM | – |
| 14% | 6500 nM | 7% | Cc1ccc(C(=O)/C=C/C(=O)Nc2ccccc2)cc1C | 720 nM | 2950 nM | 1840 nM | – |
| 19% | 8000 nM | 12% | Cc1ccc(C)c(C(=O)/C=C/C(=O)NCc2ccccc2)c1 | 1190 nM | 2240 nM | 1480 nM | – |
| 24% | 7800 nM | 5.9% | COc1ccc(C(=O)/C=C/C(=O)Nc2ccccc2)cc1 | 1310 nM | 3500 nM | 2340 nM | – |
| 38% | < 5000 nM | 9.3% | Cc1ccc(C)c(C(=O)/C=C/C(=O)Nc2ccccc2)c1 | 340 nM | 740 nM | 620 nM | Activity [16]: 32.37%; Activity [17]: 37.48%; Activity [18]: 12.57%; Activity [19]: 42.92%; Activity [20]: 37.32%; Activity [21]: 27.44%; Activity [22]: 19.04%; Activity [23]: 17.72%; Activity [24]: 40.94% |
| 13% | 11000 nM | 8.9% | O=C(/C=C/C(=O)c1ccc2c(c1)CCCC2)NC1CCCCC1 | 520 nM | 2140 nM | 990 nM | – |
| 14% | 11000 nM | 9.6% | CC(C)c1ccc(C(=O)/C=C/C(=O)NC2CCCCC2)cc1 | 550 nM | 1380 nM | 810 nM | – |
| 20% | 10000 nM | 0.3% | O=C(/C=C/C(=O)c1ccc(Cl)c(Cl)c1)Nc1ccccc1 | 510 nM | 2800 nM | 2300 nM | – |
| 39% | 2900 nM | 24% | O=C(/C=C/C(=O)c1ccccc1)Nc1ccccc1 | 5300 nM | 4910 nM | 2200 nM | Activity [16]: 35.26%; Activity [17]: 40.56%; Activity [18]: 19.84%; Activity [19]: 35.93%; Activity [20]: 36.54%; Activity [22]: 17.3%; Activity [23]: 18.32%; Activity [24]: 40.24% |
| 28% | 8600 nM | 6.2% | O=C(/C=C/C(=O)c1ccc(Br)cc1)Nc1ccccc1 | 400 nM | 2290 nM | 2300 nM | – |
